Test results: ChEMBL document CHEMBL4811308, “Design, synthesis and broad spectrum antibreast cancer activity of diarylindoles via induction of apoptosis in aggressive breast cancer cells” (Bioorg Med Chem, 2021)
Calls of active or inactive are those of the source. The calls are words filed in the database; no cut-off is given here.

Columns and labels:
PC-3 = test: Cytotoxicity against human PC-3 cells assessed as reduction in cell viability incubated for 24 hrs by MTT assay; assay type: functional, cell-based; conditions: PC-3, 24 h
Outline: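 MTT viability: cells seeded at 1 × 10^4/well, grown 24 h, then exposed to a concentration range of compound for 24 h. MTT (5 mg/mL stock) added for 3 h, formazan dissolved in DMSO, absorbance read at 540 nm.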

MDA-MB-231 [1] = test: Induction of cell cycle arrest in human MDA-MB-231 cells assessed as accumulation at G0/G1 phase at 4 uM incubated for 24 hrs by PI staining based flow cytometry analysis (reference value: 23.74 to 46.27 %); assay type: functional
MDA-MB-231 [2] = test: Induction of cell cycle arrest in human MDA-MB-231 cells assessed as accumulation at S phase at 6 uM incubated for 24 hrs by PI staining based flow cytometry analysis (reference value: 40.37 to 57.89 %); assay type: functional
MDA-MB-231 [3] = test: Induction of apoptosis in human MDA-MB-231 cells assessed as viable cells at 2 uM incubated for 24 hrs by annexin-V-FITC and PI staining based flow cytometry analysis (reference value: 95.27 to 97.16 %); assay type: functional; conditions: read-out: Activity
MDA-MB-231 [4] = test: Induction of apoptosis in human MDA-MB-231 cells assessed as early apoptotic cells at 2 uM incubated for 24 hrs by annexin-V-FITC and PI staining based flow cytometry analysis (reference value: 0.28 to 4.68 %); assay type: functional
Outline: (§1)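 MDA-MB-231 cells (1 × 10^6) grown 24 h in six-well plates, then treated for 24 h. Cells trypsinized, PBS-washed and stained with Annexin V-FITC/PI in binding buffer for 10 min in the dark at room temperature. Early/late apoptotic fractions quantified by flow cytometry.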

MDA-MB-231 [5] = test: Induction of apoptosis in human MDA-MB-231 cells assessed as late apoptotic cells at 2 uM incubated for 24 hrs by annexin-V-FITC and PI staining based flow cytometry analysis (reference value: 0.28 to 0.84 %); assay type: functional
MDA-MB-231 [6] = test: Induction of apoptosis in human MDA-MB-231 cells assessed as early apoptotic cells at 4 uM incubated for 24 hrs by annexin-V-FITC and PI staining based flow cytometry analysis (reference value: 0.28 to 4.68 %); assay type: functional; outline: as §1
MDA-MB-231 [7] = test: Induction of apoptosis in human MDA-MB-231 cells assessed as necrotic cells at 4 uM incubated for 24 hrs by annexin-V-FITC and PI staining based flow cytometry analysis (reference value: 0.01 to 0.8 %); assay type: functional
MDA-MB-231 [8] = test: Induction of apoptosis in human MDA-MB-231 cells incubated for 24 hrs by annexin-V-FITC and PI staining based flow cytometry analysis; assay type: functional, cell-based; conditions: dose 2-6 µM
MDA-MB-231 [9] = test: Induction of mitochondrial membrane depolarization in human MDA-MB-231 cells at 2 to 6 uM incubated for 24 hrs by JC-1 staining based flow cytometry analysis; assay type: functional, cell-based; conditions: dose 2-6 µM
Outline: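 Mitochondrial potential measured in MDA-MB-231 cells (1 × 10^6) seeded in six-well plates for 24 h and treated 24 h. Trypsinized cells PBS-washed and stained with 5 µg/ml JC-1 for 30 min in dark at room temperature. Resuspended in PBS and read by flow cytometry as red aggregate versus monomer fluorescence.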

MDA-MB-231 [10] = test: Induction of ROS production in human MDA-MB-231 cells at 2 to 6 uM incubated for 24 hrs by DCFH-DA staining based flow cytometry analysis; assay type: functional, cell-based; conditions: dose 2-6 µM
Outline: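 MDA-MB-231 cells (1 × 10^6) seeded in 6-well plates for 24 h, then treated at several concentrations for 24 h. Cells trypsinized, fixed in cold methanol, stained with 30 µg/mL DCFH-DA for 30 min in the dark at room temperature, and analysed by flow cytometry.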

MDA-MB-231 [11] = test: Cytotoxicity against human MDA-MB-231 cells assessed as reduction in cell viability at 2 to 6 uM incubated for 24 hrs in presence of NAC by MTT assay; assay type: functional, cell-based; conditions: dose 2-6 µM
Outline: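 MDA-MB-231 cells pretreated 2 h with 10 mM N-acetylcysteine, then exposed to compound for 24 h. Viability by MTT (3 h), formazan in DMSO, absorbance at 540 nm. Three independent experiments, mean ± S.E.M.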

MDA-MB-231 [12] = test: Induction of autophagy in human MDA-MB-231 cells at 2 to 4 uM incubated for 24 hrs by MDC staining based fluorescence microscopic analysis; assay type: functional, cell-based; conditions: dose 2-4 µM
Outline: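 Autophagic vacuoles detected in MDA-MB-231 cells (1 × 10^6) seeded on cover slips for 24 h, then treated 24 h. Cells PBS-washed, stained with 0.05 mM monodansylcadaverine for 30 min in dark at room temperature, washed, and examined by fluorescence microscopy.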

[13] = molecular target: Estrogen receptor beta (Homo sapiens) (UniProt Q92731); test: Transactivation of ERbeta (unknown origin) transfected in human MDA-MB-231 cells at 1 uM by dual luciferase receptor assay; assay type: cell-based
Outline: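 MDA-MB-231 cells grown to 80-90% confluency, transfected with 500 ng of ERα (pSG5 mERα) or ERβ (pSG5-hERβ) expression vector plus pRL-SV40 Renilla for normalization, then reseeded. Cells incubated with E2 (100 nM), compound at 1 µM, or tamoxifen at 1 µM. Dual luciferase readout reported as percent normalized RLU, triplicate experiments with three replicates each.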

Tubulin (Homo sapiens) = Tubulin (Homo sapiens) (UniProt P68371+Q9H4B7+P0DPH7+P68366+Q13509+Q71U36+P04350+Q3ZCM7+P07437+P68363+Q9BQE3+Q6PEY2+Q13885+Q9BVA1+Q9BUF5); test: Induction of tubulin polymerization (unknown origin) at 10 uM incubated for 1 hr by spectrometric analysis; assay type: protein-complex assay
4T1 = test: Antitumor activity against mouse 4T1 cells […] in BALB/c mouse assessed as reduction in tumor growth at 10 to 20 mg/kg, po administered for 21 days and measured on day 21 relative to control; assay type: functional, organism-based; conditions: dose 10-20 mg/kg, time 21.0 day
Outline: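 Orthotopic syngeneic model: 4T1 cells (7 × 10^5) injected into the mammary fat pad of six-week-old female Balb/c mice; randomized once tumors were measurable (1 week). Compounds in ethanol diluted in PBS, 10 or 20 mg/kg oral gavage daily for 21 days; vehicle controls. Tumor size measured twice weekly; volume = (LW²) × 0.5.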

[14] = Acute toxicity in Swiss albino mouse assessed as SGPT level at 50 mg/kg, po administered once and observed for 7 days (reference value: 12.65 +/- 2.98 U/L); assay type: organism-based; conditions: in vivo, 168 h, time 7 day
[15] = Acute toxicity in Swiss albino mouse assessed as bilirubin level at 50 mg/kg, po administered once and observed for 7 days (reference value: 0.44 +/- 0.06 mg/dl); assay type: organism-based; conditions: in vivo, 168 h, time 7 day
[16] = Acute toxicity in Swiss albino mouse assessed as protein level at 50 mg/kg, po administered once and observed for 7 days (reference value: 2.01 +/- 0.11 mg/ml); assay type: organism-based; conditions: in vivo, 168 h, time 7 day
[17] = Toxicity in BALB/c mouse xenografted with mouse 4T1 cells assessed as survival rate at 10 to 20 mg/kg, po administered for 21 days and measured on day 21; assay type: organism-based; conditions: in vivo, 504 h, dose 10-20 mg/kg, time 21 day
Outline: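 Orthotopic syngeneic model: 4T1 cells (7 × 10^5) injected into mammary fat pad of six-week-old female Balb/c mice. Once tumours were measurable at one week, mice were randomized into ten groups. Compound was dissolved in ethanol, diluted in PBS, and given by oral gavage at 10 or 20 mg/kg daily for 21 days; vehicle controls. Body weight and tumour size were measured twice weekly.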

Sequence of Estrogen receptor beta (Homo sapiens) (Q92731 whole entry): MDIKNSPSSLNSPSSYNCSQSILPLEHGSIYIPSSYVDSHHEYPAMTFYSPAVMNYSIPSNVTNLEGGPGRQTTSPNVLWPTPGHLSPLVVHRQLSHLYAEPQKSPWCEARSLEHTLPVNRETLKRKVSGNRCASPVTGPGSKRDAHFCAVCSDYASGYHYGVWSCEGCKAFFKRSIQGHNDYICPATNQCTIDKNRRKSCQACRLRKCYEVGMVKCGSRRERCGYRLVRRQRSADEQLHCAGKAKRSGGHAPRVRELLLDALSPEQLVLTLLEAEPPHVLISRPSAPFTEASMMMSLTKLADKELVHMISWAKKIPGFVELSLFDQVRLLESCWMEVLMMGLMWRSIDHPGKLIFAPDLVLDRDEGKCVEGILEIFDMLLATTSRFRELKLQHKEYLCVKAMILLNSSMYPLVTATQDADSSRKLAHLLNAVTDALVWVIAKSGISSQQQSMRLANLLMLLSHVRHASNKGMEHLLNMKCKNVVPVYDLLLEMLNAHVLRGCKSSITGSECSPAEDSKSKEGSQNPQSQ

Row | SMILES | IC50 (PC-3) [µM] | Activity (MDA-MB-231 [1]) [%] | Activity (MDA-MB-231 [2]) [%] | viability at 2 µM (MDA-MB-231 [3]) [%] | Activity (MDA-MB-231 [4]) [%] | Activity (MDA-MB-231 [5]) [%] | Activity (MDA-MB-231 [6]) [%] | Activity (MDA-MB-231 [7]) [%] | Activity (MDA-MB-231 [8]) | Activity (MDA-MB-231 [9]) | Activity (MDA-MB-231 [10]) | Activity (MDA-MB-231 [11]) | Activity (MDA-MB-231 [12]) | Activity ([13]; filed as activator) | Activity (Tubulin (Homo sapiens)) | Activity (4T1) | Activity [14] [U/L] | Activity [15] [mg/dL] | Activity [16] [mg/mL] | Activity [17] | other results
1 | COc1ccc2c(c1)c(Cc1ccc(OCCN(C)C)cc1)c(-c1cc(OC)c(OC)c(OC)c1)n2Cc1ccc(OCCN(C)C)cc1 | 5.82 | 61.13 | 35.63 | 80.7 | 11.63 | 5.32 | 18.17 | 3.44 | Dose-Dependent Effect | Active | Active | inactive | Active | Active | Active | Active | 15.07 | 0.35 | 1.48 | Non-Toxic | 
2 | COc1ccc2c(c1)c(Cc1ccc(OCCN3CCCCC3)cc1)c(-c1cc(OC)c(OC)c(OC)c1)n2Cc1ccc(OCCN2CCCCC2)cc1 | 7.07 | 55.16 | 29.41 | 81.5 | 12.28 | 4.26 | 16.02 | 1.69 | Dose-Dependent Effect | Active | Active | inactive | Active |  | Active | Active |  |  |  | Non-Toxic | Activity [13]: inactive
3 | COc1ccc2c(c1)c(Cc1ccc(OC(C)CN(C)C)cc1)c(-c1cc(OC)c(OC)c(OC)c1)n2Cc1ccc(OC(C)CN(C)C)cc1 (centres undefined) | 6.72 | 46.54 | 42.27 | 72.5 | 17.38 | 3.43 | 28.04 | 3.55 | Dose-Dependent Effect | Active | Active | inactive | Active | Active | Active | Active | 18.69 | 0.39 | 1.28 | Non-Toxic | 
4 | CCN(CC)CCOc1ccc(Cc2c(-c3cc(OC)c(OC)c(OC)c3)n(Cc3ccc(OCCN(CC)CC)cc3)c3ccc(OC)cc23)cc1 | 8.31 | 53.87 | 36.56 | 88.2 | 9.52 | 2.94 | 4.19 | 3.29 | Dose-Dependent Effect | Active | Active | inactive | Active | Active | Active | Active |  |  |  | Non-Toxic | 
